Assay outcomes: PubChem BioAssay, several laboratories
Myeloid diff MLP: compounds promoting myeloid differentiation. ER-HoxA9 myeloid progenitors, lysozyme-GFP differentiation, flow cytometry. calls only at 10 µM. 360,000 tested, 1% active;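 active = normalized GFP-positive differentiation at or above the plate's own cutoff, the solvent-only control mean plus 3 SD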;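 note: cells exposed to compound for four days before flow analysis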
Exocytosis inh: blocks lytic granule exocytosis. AID 651702. 360,000 tested, 0.66% active. inhibition, % at 10 µM. TALL-104 LAMP-1 surface exposure, flow cytometry; cells stimulated with thapsigargin and PMA;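 active = inhibition above about 55%, limit read from the data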
EBI2 antag: EBI2 (human) antagonism | P32249 | EBI2 beta-arrestin recruitment, luminescence, 7a,25-OHC stimulated | inhibition, % at 5 µM | 360,000 tested, 0.81% active | AID 651636; in the data active = inhibition above about 38%;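 note: enzyme fragment complementation signal reports receptor beta-arrestin coupling in cells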
MC4R antagonist: antagonists of human melanocortin 4 receptor (MC4R). MC4R-expressing cells, MTII-stimulated cAMP, LANCE TR-FRET. inhibition, % at 6.5 µM. 360,000 tested, 0.48% active. AID 540295;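 active = inhibition above its plate's cutoff, the mean of tested wells on that plate plus 3 SD, cut at about 29% in these data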
Target sequence (P32245 whole entry, looked up): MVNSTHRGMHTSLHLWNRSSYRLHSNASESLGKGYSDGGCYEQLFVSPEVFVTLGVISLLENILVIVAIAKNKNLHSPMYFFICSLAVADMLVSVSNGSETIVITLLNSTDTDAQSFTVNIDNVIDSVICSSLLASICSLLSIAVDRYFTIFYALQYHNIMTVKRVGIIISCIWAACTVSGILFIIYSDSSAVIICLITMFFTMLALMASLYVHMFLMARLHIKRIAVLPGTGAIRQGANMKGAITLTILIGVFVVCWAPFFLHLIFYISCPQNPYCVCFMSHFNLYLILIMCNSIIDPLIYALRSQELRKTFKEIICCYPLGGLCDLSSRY
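Material – human MC4R-expressing U2OS cells · Repeats – no replicates · Detection – TR-FRET with Eu-cAMP and labeled anti-cAMP, 671 nm · Times – compound 30 min, challenge 1 h, detection 1 h · Compound – single nominal compound dose of 6.5 µM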
MC4R barr agon: human MC4R agonism via beta-arrestin | P32245 | U2OS MC4R beta-arrestin complementation, luminescence; percent of melanotan II response, DMSO zero | activation, % at 8.9 µM | 360,000 tested, 0.98% active;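 active = activation above a per-plate cutoff, the mean activation of sample wells on that plate plus 3 SD, cut at about 8% in these data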
EBI2 conf: confirmation of human EBI2 receptor antagonists | shares compounds with EBI2 antag | EBI2 beta-arrestin luminescence, 7a,25-OHC antagonism | inhibition, % at 5 µM | 2,400 tested, 29% active;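 active = inhibition of at least 50%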
EBI2 ag: activates EBI2, counter-screen for EBI2 antagonists; 2,400 tested, under 10 active; shares compounds with EBI2 antag; EBI2-expressing cells, agonist mode, luminescence, 60 min; 0% vehicle, 100% 7α,25-dihydroxycholesterol control; activation, % at 5 µM;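 active = activation of at least 50%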
bGal counter: counter-screen for EBI2 antagonists: E. coli beta-galactosidase inhibition; shares compounds with EBI2 antag; purified beta-galactosidase, luminescent Galacton Star, 15 min; inhibition, % at 5 µM; 2,400 tested, 1% active; AID 652176;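 active = replicate-average signal at least 3 plate SD below neutral wells, shown as high inhibition, flagging enzyme-inhibiting false positives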;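 note: higher means stronger loss of beta-gal luminescence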
Each line names hits and unclear results; the compound was inactive in the other large screens (follow-up assays come after a bar, where shown). Most compounds without a hit are left out; they make up all but 3.7% or so of the library.

CC(c1ccco1)N(C(=O)c1cc(Cl)cc(Cl)c1)c1ccccn1 (stereo not given)	none (no result: Myeloid diff MLP)
CN(Cc1ccccc1)C(=O)COc1ccc2ccccc2c1	EBI2 antag 90 | EBI2 conf 87 | EBI2 ag inactive | bGal counter inactive
CCOc1ccc(N(CC(=O)NC2CCCCC2)S(=O)(=O)c2ccccc2)cc1	none (no result: Myeloid diff MLP)
O=C(c1ccc(Br)cc1)c1cc(-c2ccccn2)c(N2CCOCC2)s1	EBI2 antag 37 | EBI2 conf inactive | EBI2 ag inactive | bGal counter inactive
COc1ccc(CCC(=O)N2CCN(S(=O)(=O)c3ccc(OC)c([N+](=O)[O-])c3)CC2)cc1	EBI2 antag 54.5 | EBI2 conf inactive | EBI2 ag inactive | bGal counter inactive
O=c1c2ccccc2nc(-c2ccc(F)cc2)n1NCc1ccccc1O	none
COc1ccc(-n2c(Cc3cccn3C)nnc2SCC(=O)Nc2ccccc2OC)cc1	EBI2 antag 45 | EBI2 conf inactive | EBI2 ag inactive | bGal counter inactive
COC(C(=O)Nc1ccc(F)c(F)c1)c1ccccc1 (stereo not given)	none
COCCOc1ccc(C(F)(F)F)cc1NC(=O)COC(=O)Cc1c[nH]c2ccccc12	EBI2 antag 82 | EBI2 conf inactive | EBI2 ag inactive | bGal counter inactive
COCCN1C(=O)c2cc(C(=O)Nc3cccc(F)c3)ccc2C1Nc1cccc(F)c1 (stereo not given)	EBI2 antag 75 | EBI2 conf inactive | EBI2 ag inactive | bGal counter inactive
Cc1c(Cl)ccc2c(C(N)=O)cc(-c3ccccn3)nc12	none
COc1ccc(-n2c(Cc3cccn3C)nnc2SCC(=O)Nc2cc(Cl)ccc2OC)cc1	Myeloid diff MLP inconclusive, EBI2 antag 58 | EBI2 conf inactive | EBI2 ag inactive | bGal counter inactive
O=C(NC1CCCC1)C(C1CC1)n1c(-c2ccncc2)nc2ccccc21 (stereo not given)	none (no result: MC4R antagonist, MC4R barr agon)
c1ccc(-c2noc(-c3ccncc3)n2)nc1	none
CCN(CC)S(=O)(=O)c1ccc2c(c1)nc(SCC(=O)N1CCCCCC1)n2-c1ccc(OC)cc1	EBI2 antag 47.1 | EBI2 conf 56.4 | EBI2 ag inactive | bGal counter inactive
CCOc1ccc(NC(=S)Nc2ccc(OCC)cc2)cc1	EBI2 antag 80 | EBI2 conf 62 | EBI2 ag inactive | bGal counter inactive
CCCNC(=O)CCc1c(C)nc2nc(-c3cc(OC)cc(OC)c3)nn2c1C	none
CC1CCCCN1c1cc(C#N)c(C#N)cc1[N+](=O)[O-] (stereo not given)	none
O=C1C=C(c2cccc(Cl)c2)C[C@@H](c2ccc(Cl)cc2)C1	EBI2 antag 53 | EBI2 conf inactive | EBI2 ag inactive | bGal counter inactive
Cc1[nH]c(-c2ccc(F)cc2)cc1C(=O)N1CCN(c2ccc(Cl)cc2)CC1	EBI2 antag 73 | EBI2 conf inactive | EBI2 ag inactive | bGal counter inactive
Cn1cccc1Cc1nnc(SCC(N)=O)n1CCc1ccccc1	none
COc1ccc(CCC(=O)NCCc2ccc(Cl)cc2)cc1	EBI2 antag 43 | EBI2 conf inactive | EBI2 ag inactive | bGal counter inactive
Cc1cccc(NC(=O)c2ccc(OC3CSC3)cc2)c1	EBI2 antag 55.4 | EBI2 conf inactive | EBI2 ag inactive | bGal counter inactive
COc1cc2nc(CN3CCN(S(=O)(=O)c4ccccc4)CC3)[nH]c(=O)c2cc1OC	EBI2 antag 47 | EBI2 conf inactive | EBI2 ag inactive | bGal counter inactive
CC1(C)CC2CC(C)(CN2/C=C2/CCCCC2=O)C1 (stereo not given)	none
Cc1ccc2oc(-c3ccc(C)c(NC(=O)Cc4cccs4)c3)nc2c1	none (no result: Myeloid diff MLP)
Cc1ccc(Nc2c(-c3ccccc3O)nc3cnccn23)cc1	EBI2 antag 57.4 | EBI2 conf inactive | EBI2 ag inactive | bGal counter inactive
